Source: PubChem BioAssay (several laboratories)
TAAR1 agonist: human TAAR1 agonism. CHO RD-HGA16 TAAR1, Fluo-8 calcium fluorescence; vehicle wells 0%, saturating PEA agonist 100%. Q96RJ0. 360,000 tested, 0.99% active. activation, % at 3 µM. AID 624467;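 active = activation above the mean activation of all test compounds in the run plus 3 SD, cut at about 38% in these data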
Target sequence (Q96RJ0 whole entry, looked up): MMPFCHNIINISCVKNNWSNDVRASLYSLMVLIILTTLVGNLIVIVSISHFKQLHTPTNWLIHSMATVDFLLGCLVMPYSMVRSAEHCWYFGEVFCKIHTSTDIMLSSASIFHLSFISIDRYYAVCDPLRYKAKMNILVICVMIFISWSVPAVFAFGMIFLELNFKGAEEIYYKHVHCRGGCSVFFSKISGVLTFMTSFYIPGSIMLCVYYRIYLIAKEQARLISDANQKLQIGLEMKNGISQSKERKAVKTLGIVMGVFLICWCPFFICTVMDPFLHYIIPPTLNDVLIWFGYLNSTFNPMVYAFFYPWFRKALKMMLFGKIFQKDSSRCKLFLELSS
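System: CHO-derived RD-HGA16 cells with stable Gα16 and human TAAR1 / Times: 17-24 h plating, Fluo-8 75 min 37 °C, 30 min RT / Technique: calcium-sensitive Fluo-8 signal, excitation 470-495, emission 515-575 nm / Measure: % activation relative to PEA EC100 response / Benchmarks: DMSO and PEA EC100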
CRFBP-R2 agonist: CRF-BP/CRF-R2 complex agonism; 350,000 tested, 0.46% active; AID 588473; activation, % at 13.2 µM; HEK293 CRF-R2/CRF-BP, calcium dye fluorescence (FLIPR); percent of saturating CRF peptide response;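 active = activation of at least 50%, plus an integration ratio under a set limit after plate pattern correction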;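 note: plate controls were neutral control wells without compound for no effect and CRF at EC100 for full effect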
TMEM16A act: activates or potentiates the mouse TMEM16A chloride channel | HEK293 TMEM16A/YFP-H148Q/I152L, iodide quench fluorescence; hits give low values | 340,000 tested, 0.3% active | Q8BHY3 | B-score at 10 µM;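 active = fluorescence-ratio B-score plate-corrected deviation score at least 3 library SD below zero, with starting fluorescence score within 5 deviations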;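 note: channel opened by trigger with iodide after compound preincubation; score built on the fluorescence ratio of max minus min over baseline; more negative score means more quench and so TMEM16A activation or potentiation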
CRFR2-BP antag: CRF-BP/CRF-R2 complex antagonism; HEK293 CRF-R2/CRF-BP, CRF-induced calcium fluorescence; inhibition, % at 11.8 µM; 350,000 tested, 0.59% active;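 active = inhibition of the ligand-induced calcium signal above about 50% at the single tested concentration, limit read from the data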
ANO1 block: inhibitors of mouse TMEM16A calcium-activated chloride channel | HEK293 TMEM16A/YFP iodide influx fluorescence, ionomycin | normalized B-score (activity score, 25-100; higher = stronger inhibition) at 10 µM | 310,000 tested, 1.2% active | AID 588511;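 active = ratio plate-corrected score three or more library SD toward inhibition, starting fluorescence score within five deviations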;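 note: score derived from kinetic fluorescence span divided by baseline fluorescence per well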
TAAR1 antagonist: human TAAR1 antagonism; Q96RJ0; CHO RD-HGA16 TAAR1, Fluo-8 calcium fluorescence, antagonist; inhibition, % at 3 µM; 360,000 tested, 1.5% active;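 active = inhibition above a per-plate cutoff, the mean inhibition of test compounds on that plate plus 3 SD, cut at about 49% in these data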;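 note: 0% = DMSO plus EC80 beta-PEA response and 100% = DMSO alone without agonist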
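System: RD-HGA16 CHO cells with stable hTAAR1 and Gα16 | Probe or stimulus: EC80 β-phenethylamine stimulus | Dosing: 3 µM, single point | Times: Dye loading 75 min at 37 °C, then 30 min room temperature | Measured by: Fluo-8 calcium-sensitive fluorescence | Read-out basis: % inhibition of agonist calcium response | Replicates: n of 1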
An asterisk follows results filed as active; i = inactive; . = no result given. Rows were chosen to be rich in hits. Some 3.9% of all compounds tested hit in one or more screens of this group.

SMILES | TAAR1 agonist | CRFBP-R2 agonist | TMEM16A act | CRFR2-BP antag | ANO1 block | TAAR1 antagonist
COc1ccc(-c2[nH]nc3nc(N4CCN(C(=O)c5ccoc5)CC4)cc(C(F)(F)F)c23)cc1 | 5.0 | -0.5 | . | -17.4 | . | 49.1*
O=C(Cc1csc2ccccc12)NCC1CC1 | -0.2 | . | . | . | . | 2.7
CCOc1ccccc1N1CCN(C(=O)c2cc(S(=O)(=O)N3CCCCC3)ccc2C)CC1 | 27.8 | 0.2 | i | 4.9 | . | 54.6*
CCOc1cc(CNCCO)cc(Br)c1OCc1ccc(Cl)cc1Cl | 11.2 | 0.0 | i | -13.1 | 100* | -4.4
Nc1nc(/C=C/c2ccc(F)cc2)nc(-c2ccccc2O)n1 | -1.4 | 0.2 | i | -17.8 | i | 26.8
O=C(c1ccc(Cl)c(S(=O)(=O)N2CCc3ccccc3C2)c1)N1CCN(c2ccccc2)CC1 | 3.0 | -1.4 | i | 5.2 | i | 5.6
COc1ccccc1N1CCN(C2CCCCC2NS(=O)(=O)c2ccc(Cl)cc2)CC1 (configuration not stated) | . | 212.3* | -32.7* | -195.8 | i | .
COc1ccccc1CNC(=O)c1sccc1-c1ccccc1 | -4.1 | -0.5 | i | 13.7 | i | -17.1
COC(=O)c1c(-c2ccc(OC)cc2)oc2ccc(-c3ccc(OC)nc3)cc12 | 13.5 | 6.4 | i | -15.1 | i | 12.0
CCC(CC)C(=O)Nc1ccc(C)c(O)c1 | 5.0 | 2.6 | -9.57* | -5.3 | i | -9.8
Cc1cc(=O)oc(C)c1C(=O)Nc1ccc2ncccc2c1 | 2.2 | 78.2* | i | -63.7 | i | 4.5
C=C1C(=O)c2sccc2C(c2ccc(OC)c(OC)c2)C1COC(C)=O (configuration not stated) | 7.5 | 3.5 | -4.85* | -1.2 | . | -3.7
CC(=O)NCC1COc2ccccc2O1 (configuration not stated) | 3.6 | -0.9 | i | 1.1 | i | 8.6
O=C(NC(=S)Nc1ccccc1N1CCOCC1)c1ccco1 | 4.2 | -1.0 | i | 9.8 | i | -1.9
COc1ccc(C(=O)Cn2cnc3ccccc3c2=O)c(OC)c1 | 1.0 | 54.1* | i | -38.0 | i | -31.8
O=C(Nc1ccc(O)cc1)c1cccc(Oc2ccc([N+](=O)[O-])cc2)c1 | 12.7 | 0.2 | i | 57.1* | i | 15.6
O=Cc1c[nH]c2cccc(OCc3ccccc3)c12 | -1.6 | -2.2 | i | -0.2 | . | 49.4*
Cc1ccc(NC(=O)c2ccc(NCCCN3CCOCC3)c([N+](=O)[O-])c2)cc1Cl | 1.1 | 0.3 | i | -17.5 | i | 6.0
CC(C)CC(=O)Nc1nc(=S)ss1 | 17.0 | 1.8 | i | -1.1 | 100* | 6.2
Cc1sccc1C1C(C#N)=C(N)SC(N)=C1C#N | . | . | . | . | i | .
CC(C)[C@H](NC(=O)c1ccco1)C(=O)N(C)Cc1c(F)cccc1Cl | 4.1 | -1.0 | i | 25.2 | i | -22.7
O=C(CCc1ccccc1)Nc1cc2c3c(c1)CC(=O)N3CCC2 | 9.8 | -0.7 | i | -2.9 | i | -12.2
O=C1CCCN2N=C(SCC(=O)Nc3ccc(Cl)cc3)SC2=N1 | 39.4* | -0.3 | i | 9.9 | i | -17.8
Cc1cccc(NC(=O)c2cc(S(=O)(=O)c3ccccc3)ccc2Cl)c1 | 6.9 | 0.6 | i | 62.0* | i | 20.9
CN(C(=O)COC(=O)CSc1ccc([N+](=O)[O-])cc1)c1ccccc1 | 1.0 | -5.7 | i | 12.7 | . | 51.3*
SMILES | TAAR1 agonist | CRFBP-R2 agonist | TMEM16A act | CRFR2-BP antag | ANO1 block | TAAR1 antagonist
CC(O)C(NS(=O)(=O)c1ccc(Cl)cc1)C(=O)OCC(=O)c1c[nH]c2ccccc12 (configuration not stated) | 18.6 | -2.5 | i | -2.0 | i | 58.0*
COc1ccc(/C=N/Nc2snc(SC)c2C#N)cc1OC | 26.3 | 1.1 | i | -14.1 | i | 4.4
O=[S@]1Oc2ccccc2-c2ccccc21 | 51.0* | 2.9 | i | -17.6 | i | 12.4
O=[N+]([O-])c1ccc2[nH]c(=S)sc2c1 | 10.8 | 37.4 | i | 58.5* | . | -6.4
O=C(Nc1ccc(Cl)c(S(=O)(=O)Nc2ccccc2Cl)c1)c1cccs1 | 1.1 | 3.0 | i | 9.5 | 25* | 7.7
COc1ccc(CCCC(=O)NCCc2ccccc2)cc1 | -0.7 | -1.2 | i | 14.4 | i | -14.6
COC(=O)c1ccc(NC(=O)Nc2cccc(F)c2)cc1 | 38.6* | 21.4 | i | 31.7 | i | 3.6
COc1ccccc1NC(=O)Cc1csc(N)n1 | -0.5 | -5.9 | i | -5.8 | i | -1.8
C=C1CC(Cn2cc(Br)c(=O)[nH]c2=O)(c2ccc(-c3ccccc3)cc2)OC1=O (configuration not stated) | 4.6 | 6.0 | i | -3.4 | . | 67.8*
COCCn1c(C)cc(C(=O)CSc2ccc3ccccc3n2)c1C | 7.2 | 0.9 | i | 32.8 | 25* | 24.7
COc1ccccc1NS(=O)(=O)c1cc(NC(=S)Nc2cc(C)cc(C)c2)ccc1Cl | 8.5 | 0.7 | -5.56* | -26.6 | i | 26.7
COc1cc(/C=C2/C(=N)N3C=CSC3=NC2=O)ccc1OCCCOc1c(C)cccc1C | 0.5 | 0.2 | i | -46.6 | i | 43.9
O=C(Nc1ccc(S(=O)(=O)N2CCOCC2)cc1)c1ccc(Cl)c([N+](=O)[O-])c1 | 12.1 | -0.1 | i | 56.3* | . | 17.5
CCC(C(=O)NCc1ccc(F)cc1)N(Cc1ccco1)C(=O)c1snc(C(N)=O)c1N (configuration not stated) | 7.8 | 0.8 | i | 10.3 | i | -7.6
Cc1ccc(S(=O)(=O)N(C)c2ccc(OC(=O)CN3C(=O)NC4(CCCC4)C3=O)cc2)cc1 | 6.2 | 1.1 | i | 6.4 | i | 12.1
COc1ccc(CNC(=O)[C@]2(C)CCC[C@@]3(C)C4CC[C@@]5(C)C[C@]4(CCC32)CC5=O)cc1 (some centres not stated) | 13.7 | -1.3 | i | -0.9 | . | 48.7*
COc1ccc(C(C)(C)C)cc1NC(=O)C1CC(=O)N(C2CCCC2)C1 (configuration not stated) | 2.6 | -0.7 | i | -6.8 | . | -0.8
COc1ccc(C(=O)C2CCCN(C(=O)CCc3scnc3C)C2)c(C)c1 (configuration not stated) | 4.4 | -0.5 | i | 1.3 | i | 6.1
CCOc1ccc([C@@H]2CC=C(C(=O)O)[C@H](c3cccc(Cl)c3)N2S(=O)(=O)c2ccc(C)cc2)cc1 | 0.5 | -1.8 | -6.88* | 6.7 | i | 15.6
CC(C)c1ccc(NC(=O)CSc2nc(=O)n(CCCN3CCOCC3)c3c2CCCC3)cc1 | 1.6 | 0.6 | i | 11.7 | i | -37.2
O=C(CC1Sc2ccccc2NC1=O)OC(C(=O)NCCc1ccccc1)c1cccnc1 (configuration not stated) | 23.4 | 0.2 | i | -13.6 | i | 52.7*
Cc1ccc(S(=O)(=O)N2C(c3cccc(Cl)c3)CC=C(C(=O)O)C2c2cccc(Cl)c2)cc1 (configuration not stated) | 1.5 | . | . | . | . | 2.0
COC(=O)c1ccc2c(c1)C(C)(C)C(/C=C/c1ccccc1O)=[N+]2C | 24.4 | 53.1* | i | -122.2 | i | 35.7
